Screens from PubChem BioAssay.
Rows were chosen to be rich in hits. Some 3.4% of all compounds tested hit in one or more screens of this group.
GPR7 antag: GPR7 receptor antagonists, primary screen, cell-based, fluorescence, single concentration. Neuropeptides B/W receptor type 1 (Homo sapiens), P48145. GPR7-expressing cells, fluorescence antagonist assay. inhibition, % at 4.4 µM. 1.1% of 290,000 active. AID 1861, 2009; in the data active = inhibition above about 16%, passing the limit was not always enough;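 note: cells stimulated with the agonist NPW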
TAAR1 agonist: human TAAR1 agonists, primary screen, Fluo-8 calcium fluorescence, CHO RD-HGA16 cells | activation, % at 3 µM | Trace amine-associated receptor 1 (Homo sapiens), Q96RJ0 | vehicle wells 0%, saturating PEA agonist 100% | 0.99% of 360,000 active;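 active = activation above the mean activation of all test compounds in the run plus 3 SD, cut at about 38% in these data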
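Test system: RD-HGA16 (CHO) cells co-expressing Gα16 and hTAAR1; dosing: one-point dosing at 3 µM (nominal); timing: 17-24 h seeding, 75 min 37 °C dye, 30 min RT; signal: kinetic Fluo-8 calcium fluorescence; read-out basis: % activation relative to PEA EC100 response; controls: DMSO and PEA EC100; replicates: n 1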
TRPN1 ag: zebrafish TRPN1 channel agonists, primary screen, cell-based, HEK293, calcium fluorescence; transient receptor potential cation channel N1 (TRPN1/NompC), Danio rerio; 0.18% of 220,000 active; activation, % at 3 µM; HEK293 zebrafish TRPN1-YFP, Fluo-8 calcium fluorescence; 100% = response to 87 µM carbachol;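 active = activation above its plate's cutoff, the mean activation of test wells on that plate plus 3 SD, cut at about 19% in these data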
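Control set: carbachol 87 µM as high control, DMSO as low control; system: HEK293 stable line with zebrafish TRPN1-YFP; read-out: % activation versus carbachol response; detection: intracellular calcium fluorescence with Fluo-8; doses: single test compound dose, 3 µM nominal, 0.3% DMSO; schedule: dye 1 h 37 °C plus 30 min RT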
TRPML3 ag: human TRPML3 channel agonists, primary screen, cell-based, HEK293 TRPML3-YFP, Fluo-8 calcium fluorescence, 3 µM; Mucolipin-3 (Homo sapiens), Q8TDD5; 100% = the carbachol control signal; activation, % at 3 µM; 0.29% of 220,000 active; AID 1448, 2008;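 active = activation above its plate's cutoff, the mean activation of the plate's test wells plus 3 SD, cut at about 12% in these data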
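Material: HEK293 cells stably carrying human TRPML3-YFP; compound dosing: single dose, 3 µM final nominal compound, 0.3% DMSO final; incubation: 1-h 37 °C dye load, 5-s basal, 120-s post-compound reads; technique: Fluo-8 intracellular calcium fluorescence, excitation 470-495 nm, emission 515-575 nm; read-out basis: percent activation from peak-to-basal fluorescence ratio, scaled between DMSO and carbachol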
LANA-H2A inh: blockers of LANA interaction with H2A/H2B – biochemical, FP readout, HTS, primary screen; inhibition, % (concentration not given with the values); Protein LANA1 (Human herpesvirus 8 type P (isolate GK18)), Q9QR71; 0.6% of 320,000 active; cell-free LANA-H2A/H2B peptide, fluorescence polarization; in the data active = inhibition mostly above about 10%, no sharp cut-off; inactive = mostly below about 6.7%
Target sequence (Q9QR71 whole entry, looked up): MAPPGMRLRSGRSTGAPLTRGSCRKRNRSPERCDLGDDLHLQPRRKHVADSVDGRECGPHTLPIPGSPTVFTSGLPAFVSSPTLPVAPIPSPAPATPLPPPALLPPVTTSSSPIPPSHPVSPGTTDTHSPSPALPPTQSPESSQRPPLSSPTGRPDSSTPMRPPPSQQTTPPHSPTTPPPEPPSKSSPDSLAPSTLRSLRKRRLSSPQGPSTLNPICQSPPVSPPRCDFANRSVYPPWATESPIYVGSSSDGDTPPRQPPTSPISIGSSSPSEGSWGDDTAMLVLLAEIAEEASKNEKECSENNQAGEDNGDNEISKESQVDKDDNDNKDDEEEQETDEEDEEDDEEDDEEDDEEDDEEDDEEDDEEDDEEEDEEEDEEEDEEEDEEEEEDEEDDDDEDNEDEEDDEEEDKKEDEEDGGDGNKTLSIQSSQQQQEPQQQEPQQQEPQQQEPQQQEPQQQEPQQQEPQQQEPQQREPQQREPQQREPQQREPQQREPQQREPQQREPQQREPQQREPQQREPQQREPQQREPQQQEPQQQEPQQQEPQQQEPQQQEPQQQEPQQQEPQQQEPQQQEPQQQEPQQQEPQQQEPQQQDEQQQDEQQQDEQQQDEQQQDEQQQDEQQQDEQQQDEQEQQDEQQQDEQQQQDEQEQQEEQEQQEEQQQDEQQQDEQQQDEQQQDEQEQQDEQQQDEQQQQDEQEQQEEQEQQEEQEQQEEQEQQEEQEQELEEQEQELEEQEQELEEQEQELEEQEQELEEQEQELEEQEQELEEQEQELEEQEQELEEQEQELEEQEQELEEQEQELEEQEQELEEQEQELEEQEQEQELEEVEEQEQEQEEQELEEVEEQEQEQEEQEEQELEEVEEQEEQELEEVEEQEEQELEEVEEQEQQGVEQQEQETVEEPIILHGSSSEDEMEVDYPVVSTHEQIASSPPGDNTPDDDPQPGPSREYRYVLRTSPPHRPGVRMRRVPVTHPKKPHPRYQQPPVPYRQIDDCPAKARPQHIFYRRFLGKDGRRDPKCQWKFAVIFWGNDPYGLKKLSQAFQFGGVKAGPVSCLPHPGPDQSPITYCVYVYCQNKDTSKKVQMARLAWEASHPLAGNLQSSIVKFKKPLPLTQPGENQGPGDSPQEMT
TAAR1 antagonist: human TAAR1 antagonists, primary screen, Fluo-8 calcium fluorescence, CHO RD-HGA16 cells. Trace amine-associated receptor 1 (Homo sapiens), Q96RJ0. antagonist. inhibition, % at 3 µM. 1.5% of 360,000 active. AID 624466, 2012;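 active = inhibition above a per-plate cutoff, the mean inhibition of test compounds on that plate plus 3 SD, cut at about 49% in these data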
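Assay system: RD-HGA16 CHO cells with stable hTAAR1 and Gα16 / Reagent: EC80 β-phenethylamine stimulus / Doses: 3 µM, single point / Timing: dye loading 75 min at 37 °C, then 30 min room temperature / Measured by: Fluo-8 intracellular calcium dye fluorescence, real-time kinetic reads / Controls: vehicle wells and EC80 agonist wells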
GPR7 antag conf: GPR7 receptor antagonists, confirmation, cell-based, fluorescence, single concentration; shares compounds with GPR7 antag; GPR7-expressing cells, calcium fluorescence antagonist mode; inhibition, % at 4.4 µM; 52% of 2,400 active; AID 1952, 2009; in the data active = inhibition above about 24%;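 note: stimulated with the GPR7 agonist NPW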
MCHR1 antag: MCHR1 antagonists in cells, counter-screen for GPR7 antagonist project, cell-based, fluorescence, human; shares compounds with GPR7 antag; MCHR1-expressing cells, fluorescence antagonist assay; inhibition, % at 4.4 µM; 62% of 2,400 active; AID 2148, 2009; in the data active = inhibition above about 22%
A number is an active result; i = inactive; nt = no result shown.

SMILES	GPR7 antag	TAAR1 agonist	TRPN1 ag	TRPML3 ag	LANA-H2A inh	TAAR1 antagonist	GPR7 antag conf	MCHR1 antag
CC1CC(C)CN(CCCNC(=O)C2CCCN(c3ncnc4c3nc3n4CCCCC3)C2)C1 (stereo not given)	28	i	nt	nt	i	i	i	i
c1ccc(C(Cc2nc(-c3ccncc3)no2)c2ccccc2)cc1	50	i	i	i	i	i	54	45
COc1ccc(NC(=O)Nc2cccc3c2O[C@H](CN(C)C(=O)Nc2ccccc2)[C@@H](C)CN([C@H](C)CO)C3=O)cc1	nt	i	nt	nt	i	i	nt	nt
CC12CCC(C(=O)C1)C1(C)CCCC(=O)C21 (stereo not given)	nt	i	nt	nt	nt	i	nt	nt
O=C(NCc1cnn(-c2ccccc2)c1)C1CCC(=O)N(C2CC2)C1 (stereo not given)	i	i	nt	nt	i	i	nt	nt
Cc1cc(C)c(S(=O)(=O)c2ccc(Cl)cc2)c(Cl)n1	i	i	i	i	i	i	nt	nt
COc1ccc(Nc2ncc(C(=O)O)c3ccccc23)cc1	i	i	i	i	i	i	nt	nt
O=C(N[C@@H](Cc1cccnc1)C(=O)N1CCC[C@H]1C(=O)NC1CCCC1)c1cccs1	nt	i	nt	nt	nt	i	nt	nt
COc1ccc(NC(=O)C2CCN(S(=O)(=O)c3ccc(N4CCCC4=O)cc3)CC2)cc1OC	i	i	nt	nt	i	i	nt	nt
c1ccc(COc2cccc(-c3cc4nc(NCCOc5ccccc5)ccn4n3)c2)cc1	nt	i	nt	nt	nt	i	nt	nt
O=C(CN(C(=O)c1csnn1)c1cccc(F)c1)NC1CCCC1	28	i	nt	nt	i	i	i	i
Cc1ccc(-n2nc3c(c2NC(=O)c2ccc4c(c2)OCO4)CS(=O)(=O)C3)cc1	i	i	nt	nt	i	i	nt	nt
Cc1ccc(OCC(O)Cn2c(=N)n(Cc3ccccc3)c3ccccc32)cc1 (stereo not given)	32.8	i	i	i	i	i	36.9	61.0
COC(=O)c1cc2c(c3c4ccccc4n(S(=O)(=O)c4ccc(OC)cc4)c13)C(=O)N(Cc1ccco1)C2	nt	i	nt	nt	nt	i	nt	nt
COc1ccc(C(=O)/C=C/c2ccc(N(C)C)cc2)c(OC)c1	32	73	44	20	i	52	58	81
CC1(C(=O)NS(=O)(=O)C2CC2)CCN(C(=O)COCc2ccccc2)C1 (stereo not given)	nt	i	nt	nt	nt	i	nt	nt
Cn1c(=O)c([N+](=O)[O-])c(Cl)c2ccccc21	26	i	i	i	nt	i	51	76
O=C(Nc1c(-c2ccc(Cl)cc2)[nH][nH]c1=O)c1ccccc1Cl	nt	i	nt	nt	nt	i	nt	nt
CN(C)CCCN(C(=O)c1ccc2c(c1)OCCO2)c1nc2ccc(Cl)cc2s1	51	i	nt	nt	i	i	61	46
COC(=O)c1cccc(-c2ccc(/C=N/N3C(=O)C4C5C=CC(C6CC56)C4C3=O)o2)c1 (stereo not given)	i	i	i	i	i	i	nt	nt
Nc1ccn([C@@H]2O[C@H](C(=O)N[C@H](Cc3ccccc3)C(=O)NCC(F)(F)F)[C@@H](O)[C@H]2O)c(=O)n1	nt	i	nt	nt	nt	i	nt	nt
Cc1cc(C(=O)N[C@H](c2ccccc2)[C@@]2(C)C[C@@H]2[C@@H](C)C(=O)Nc2ccc3ccccc3c2)no1	29	i	i	i	i	53	46	64
CC(N)c1csc(Nc2ccc(C(=O)c3ccccc3)cc2)n1 (stereo not given)	nt	i	nt	nt	nt	i	nt	nt
CCCCC(c1nnnn1C1CCCC1)N1CCN(C2CCCCC2)CC1 (stereo not given)	42	i	i	i	i	i	47	i
Cc1nc2ccccc2c2oc(C(=O)N3CCC(C)CC3)cc12	i	i	nt	nt	i	i	nt	nt
SMILES	GPR7 antag	TAAR1 agonist	TRPN1 ag	TRPML3 ag	LANA-H2A inh	TAAR1 antagonist	GPR7 antag conf	MCHR1 antag
CN1CCC(N(C)CC(=O)Nc2cccc(Oc3ccccc3)c2)CC1	27	i	i	i	i	i	i	i
COc1cccc(CC(=O)N2CCCC(CO)(Cc3ccc(F)cc3F)C2)c1 (stereo not given)	26	i	nt	nt	i	i	i	i
CCCCCCCN(c1ccccc1)[C@@H]1C[C@H]2CCCC(=O)N3CC[C@@H](C1)[C@@H]23	nt	i	nt	nt	nt	i	nt	nt
O=C1C2CC=CCC2C(=O)N1c1ccc(NCCc2ccc(O)cc2)c([N+](=O)[O-])c1 (stereo not given)	31	i	i	i	i	i	28	55
COc1ccc(-c2noc(COc3ccc4ccccc4c3Br)n2)cc1OC	21	i	i	i	i	i	i	i
COCCCNC(=O)[C@@H](Cc1ccccc1)NC(=O)[C@H]1O[C@@H](n2ccc(=O)[nH]c2=O)[C@H](O)[C@@H]1O	nt	i	nt	nt	nt	i	nt	nt
O=C(Nc1ccc2ccccc2n1)c1ccccc1Br	i	i	nt	nt	i	i	nt	nt
O=C(NCCCC1CCCC1)C1CCC(=O)N(Cc2ccc(Cl)cc2)C1 (stereo not given)	28	i	nt	nt	i	i	i	i
O=C(COc1ccc(Cl)cc1)OCC(=O)N1CCOCC1	nt	i	nt	nt	i	i	nt	nt
CN(C1CCCCC1)S(=O)(=O)c1ccc(C(=O)N2CCN(c3nc4ccccc4s3)CC2)cc1	22	i	i	i	i	i	i	44
CCc1ccc(N2C(=O)CN(Cc3ccccc3)C2=S)cc1	39	i	nt	nt	i	i	i	i
Cc1ccc(S(=O)(=O)NCc2ccc(/C=C(/C#N)C(=O)NCc3ccccc3)o2)cc1	24	i	i	i	i	i	50	58
Cc1ccc(CCNC(=O)C2CC(=O)N(C3CCCCC3)C2)cc1 (stereo not given)	28	i	nt	nt	i	i	i	i
Cc1ccc([N+](=O)[O-])cc1NC(=O)CN(C(=O)c1ccccc1Cl)C1CCCCC1	36	i	i	i	nt	i	39	41
Nc1nonc1C(=O)NCCNCc1ccccc1OCc1ccccc1F	29	i	i	i	i	i	36	33
CN1/C(=C\C=O)C(C)(C)c2ccccc21	i	i	i	i	i	i	nt	nt
CC(C)N1CCc2c(sc(NC(=O)CCS(=O)(=O)c3ccccc3)c2C#N)C1	i	i	nt	nt	i	i	nt	nt
